Assay results published in ChEMBL document CHEMBL4196220, “Synthesis and Discovery of Arylpiperidinylquinazolines: New Inhibitors of the Vesicular Monoamine Transporter” (J Med Chem, 2018).
Active and inactive are the calls of the source. The rule behind the calls is not given here.

Assays:
[1] = biological target: T1, Synaptic vesicular amine transporter (Homo sapiens, UniProt Q05940); assay: Displacement of [3H]reserpine from human VMAT2 expressed in HEK293 cell membranes incubated for 60 mins by scintillation counting method
T1 sequence (Q05940 whole entry): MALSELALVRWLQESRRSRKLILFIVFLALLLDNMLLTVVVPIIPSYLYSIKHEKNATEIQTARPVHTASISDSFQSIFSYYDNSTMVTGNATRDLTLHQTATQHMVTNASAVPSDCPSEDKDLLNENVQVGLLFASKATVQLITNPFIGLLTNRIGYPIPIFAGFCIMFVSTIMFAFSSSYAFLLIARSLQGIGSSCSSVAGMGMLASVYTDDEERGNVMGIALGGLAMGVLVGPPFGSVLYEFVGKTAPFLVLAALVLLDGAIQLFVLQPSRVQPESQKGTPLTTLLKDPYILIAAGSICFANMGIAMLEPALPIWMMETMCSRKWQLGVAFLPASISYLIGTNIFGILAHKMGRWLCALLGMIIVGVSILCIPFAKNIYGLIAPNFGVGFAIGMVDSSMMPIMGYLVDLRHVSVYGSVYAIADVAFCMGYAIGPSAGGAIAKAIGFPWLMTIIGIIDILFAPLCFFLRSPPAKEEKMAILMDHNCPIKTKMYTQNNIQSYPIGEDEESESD

[2] = biological target: T1, Synaptic vesicular amine transporter; assay: Displacement of [3H]DHTB from human VMAT2 expressed in HEK293 cell membranes incubated for 90 mins by microbeta scintillation counting method
How it was run: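 Tris buffer without ATP, 90 min at room temperature. Nonspecific binding defined with 2 μM DHTB. Filtermat filtration and microBeta counting. Test compounds 1 nM–10 μM.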

[3] = biological target: T1, Synaptic vesicular amine transporter; assay: Displacement of [3H](+)-syn-Ethyl 1-(2-(2,4-Dioxo-1,2-dihydroquinazolin-3(4H)-yl)ethyl)-4-(4-fluorophenyl)piperidine-3-carboxylate from human VMAT2 expressed in HEK293 cell membranes incubated for 60 mins by scintillation counting method
How it was run: (§1)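 Membranes from confluent HEK-293 cells stably expressing human VMAT2, prepared by osmotic shock and restored with Tris/K tartrate/MgSO4. About 50−75 μg protein per assay with [3H](+)-5b at 50−100 nM final. Incubated 60 min at 4 °C in the dark. Filtration, then beta counting.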

[4] = biological target: T1, Synaptic vesicular amine transporter; assay: Inhibition of human VMAT2 expressed in HEK293 cell membranes assessed as reduction in [3H[-5HT uptake pre-incubated for 10 mins before [3H[-5HT addition and measured after 6 mins; format: cell-based
How it was run: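 Vesicular membranes from HEK-hVMAT2 cells: differential centrifugation, osmotic shock, then resuspension in uptake buffer (tartrate/Tris/KCl/MgSO4, ascorbate, tropolone, pargyline, pH 7.4, 2 mM MgATP). Drug preincubation 10 min at 30 °C. Stopped by filtration. Duplicate wells, IC50.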

[5] = biological target: Synaptic vesicular amine transporter (Mus musculus, UniProt Q8BRU6); assay: Inhibition of VMAT2 in C57Bl/6J mouse striatal membranes assessed as reduction in [3H[-5HT uptake pre-incubated for 10 mins before [3H[-5HT addition and measured after 8 mins; format: cell membranes, Striatum, Membrane
Sequence of Synaptic vesicular amine transporter (Mus musculus, UniProt Q8BRU6) (Q8BRU6 whole entry): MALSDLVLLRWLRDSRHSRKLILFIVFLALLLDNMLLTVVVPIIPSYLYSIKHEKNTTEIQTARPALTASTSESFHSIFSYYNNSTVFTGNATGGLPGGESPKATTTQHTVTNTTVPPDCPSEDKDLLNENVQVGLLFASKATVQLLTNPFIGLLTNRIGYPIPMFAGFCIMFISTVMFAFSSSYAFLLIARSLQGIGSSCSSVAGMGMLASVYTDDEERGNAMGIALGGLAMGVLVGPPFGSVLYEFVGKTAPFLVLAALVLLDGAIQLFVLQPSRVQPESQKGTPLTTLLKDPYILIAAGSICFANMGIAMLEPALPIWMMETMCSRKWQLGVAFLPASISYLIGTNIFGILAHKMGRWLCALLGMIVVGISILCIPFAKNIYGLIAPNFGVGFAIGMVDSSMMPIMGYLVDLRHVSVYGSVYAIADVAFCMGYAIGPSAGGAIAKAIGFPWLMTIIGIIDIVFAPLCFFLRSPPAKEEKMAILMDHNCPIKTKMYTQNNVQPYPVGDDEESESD

[6] = biological target: 5-hydroxytryptamine receptor 2A (Homo sapiens, UniProt P28223); assay: biochemical; format: cell-based, HEK293
Sequence of 5-hydroxytryptamine receptor 2A (P28223 whole entry): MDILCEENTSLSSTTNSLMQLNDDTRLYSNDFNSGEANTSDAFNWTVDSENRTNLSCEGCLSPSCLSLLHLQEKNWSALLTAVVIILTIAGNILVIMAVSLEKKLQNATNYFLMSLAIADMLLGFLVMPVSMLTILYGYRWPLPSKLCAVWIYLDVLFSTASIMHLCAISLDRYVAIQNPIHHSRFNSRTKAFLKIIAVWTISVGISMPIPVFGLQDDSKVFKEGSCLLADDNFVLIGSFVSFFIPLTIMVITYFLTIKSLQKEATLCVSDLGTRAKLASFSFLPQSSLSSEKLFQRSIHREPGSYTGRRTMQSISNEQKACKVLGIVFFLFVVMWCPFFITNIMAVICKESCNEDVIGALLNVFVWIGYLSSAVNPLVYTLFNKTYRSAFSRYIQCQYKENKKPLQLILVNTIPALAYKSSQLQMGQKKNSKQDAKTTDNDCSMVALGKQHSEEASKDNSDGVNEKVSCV

HEK293 [7] = assay: Cytotoxicity in HEK293 cells expressing human VMAT2 assessed as reduction in cell viability at 10 uM incubated for 24 hrs by MTT assay; format: cell-based; settings: hek293, 24 h
How it was run: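 HEK-VMAT2 cells plated at 5 × 10^4 per well. Drugs added on day 2 to triplicate wells, all with 0.1% DMSO, for 24 h. MTT reagent then 2 h at 37 °C, solvent added, read at 590 nm. Values normalized to control cells. One-way ANOVA with post hoc test.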

[8] = biological target: T1, Synaptic vesicular amine transporter; assay: Binding affinity to human VMAT2 expressed in HEK293 cell membranes by scintillation counting method based saturation binding assay
How it was run: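 Saturation binding on HEK-VMAT2 membranes, with duplicate points mixing labeled and unlabeled ligand. [3H](+)-5b: 5–600 nM, 60 min at 4 °C in the dark, buffer with 2 mM MgATP. 3−4 independent experiments.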

[9] = biological target: T1, Synaptic vesicular amine transporter; assay: Binding affinity to human VMAT2 expressed in HEK293 cell membranes in presence of 2 mM Mg-ATP by scintillation counting method; settings: tested as the 3H-labelled form; how it was run: as §1
[10] = biological target: T1, Synaptic vesicular amine transporter; assay: Binding affinity to human VMAT2 expressed in HEK293 cell membranes assessed as observed associate rate constant at 24 to 28 nM in presence of 2 mM Mg-ATP by scintillation counting method; settings: tested as the 3H-labelled form
How it was run: (§2)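 Kinetics for the [3H](+)-5b site on HEK-293 membranes expressing human VMAT2, run with 2 mM Mg-ATP. Excess unlabeled ligand of the same kind was used. Association at a single radioligand concentration was fitted as one-phase exponential association to give kobs.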

[11] = biological target: T1, Synaptic vesicular amine transporter; assay: Binding affinity to human VMAT2 expressed in HEK293 cell membranes assessed as half life at 24 to 28 nM in presence of 2 mM Mg-ATP by scintillation counting method; settings: tested as the 3H-labelled form; how it was run: as §2
[12] = biological target: Sodium-dependent dopamine transporter (Homo sapiens, UniProt Q01959); assay: Displacement of [125I]RTI-55 from human DAT expressed in HEK293 cell membranes
Sequence of Sodium-dependent dopamine transporter (Q01959 whole entry): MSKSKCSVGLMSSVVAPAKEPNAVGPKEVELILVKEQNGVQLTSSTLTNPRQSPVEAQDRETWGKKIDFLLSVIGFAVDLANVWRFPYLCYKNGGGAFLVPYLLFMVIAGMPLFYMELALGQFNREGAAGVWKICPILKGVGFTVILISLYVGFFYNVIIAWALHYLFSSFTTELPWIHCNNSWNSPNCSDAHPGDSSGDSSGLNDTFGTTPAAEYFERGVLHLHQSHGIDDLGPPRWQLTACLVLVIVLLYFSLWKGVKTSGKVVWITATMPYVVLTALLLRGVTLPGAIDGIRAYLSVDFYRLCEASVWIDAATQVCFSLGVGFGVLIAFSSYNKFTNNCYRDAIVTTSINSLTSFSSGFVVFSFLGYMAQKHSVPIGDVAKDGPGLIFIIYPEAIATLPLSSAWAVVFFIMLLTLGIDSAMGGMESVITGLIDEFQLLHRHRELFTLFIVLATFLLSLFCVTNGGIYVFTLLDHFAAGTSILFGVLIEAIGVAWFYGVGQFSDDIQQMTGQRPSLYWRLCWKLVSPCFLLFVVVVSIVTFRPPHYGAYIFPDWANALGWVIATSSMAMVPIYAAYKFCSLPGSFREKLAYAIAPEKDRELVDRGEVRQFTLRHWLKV
How it was run: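 Total particulate membranes from HEK-293 cells stably expressing hDAT, with [125I]RTI-55 at 40−60 pM. Nonspecific binding defined with 5 μM mazindol.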

[13] = biological target: T2, 5-hydroxytryptamine receptor 1A (Homo sapiens) (UniProt P08908); assay: Binding affinity to 5HT1A receptor (unknown origin)
T2 sequence (whole entry): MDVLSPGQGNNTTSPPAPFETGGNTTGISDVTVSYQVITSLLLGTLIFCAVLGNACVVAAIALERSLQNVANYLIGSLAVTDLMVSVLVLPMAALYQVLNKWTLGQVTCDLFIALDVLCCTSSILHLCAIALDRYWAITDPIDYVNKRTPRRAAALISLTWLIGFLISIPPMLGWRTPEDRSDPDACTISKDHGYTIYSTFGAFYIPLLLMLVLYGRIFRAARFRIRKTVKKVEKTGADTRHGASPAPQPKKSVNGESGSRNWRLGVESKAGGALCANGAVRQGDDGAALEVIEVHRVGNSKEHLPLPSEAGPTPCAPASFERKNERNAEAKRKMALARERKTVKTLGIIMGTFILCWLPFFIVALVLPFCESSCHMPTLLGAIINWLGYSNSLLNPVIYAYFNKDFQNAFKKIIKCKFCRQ

HEK293 [14] = assay: Cytotoxicity in HEK293 cells expressing human VMAT2 assessed as reduction in cell viability at 1 uM incubated for 24 hrs by MTT assay; format: cell-based; settings: hek293, 24 h
How it was run: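 HEK-293 cells stably expressing human VMAT2, seeded at 5 × 10^4 cells/well in DMEM with 10% FetalClone, penicillin/streptomycin and G418. On day 2, compound in DMEM was added to triplicate wells, with 0.1% DMSO in all conditions, for 24 h. MTT reagent was then added for 2 h at 37 °C, followed by solvent. Absorbance read at 590 nm, normalized to control cells, and analyzed by one-way ANOVA with Dunnett's test.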

| Structure (SMILES) | Ki [1] [nM] | Ki [2] [µM] | Ki [3] [nM] | IC50 [4] [nM] | IC50 [5] [nM] | Ki [6] [µM] | Activity (HEK293 [7]) | Ki [12] [µM] | Activity [13] | also measured |
| --- | --- | --- | --- | --- | --- | --- | --- | --- | --- | --- |
| CCC1(O)CC2c3cc(OC)c(OC)cc3CCN2CC1CC(C)C (stereo not drawn) | 83 | 0.064 | 1930 | 154 | 49.6 | > 10 | Non-Toxic | – | – | – |
| COc1cc2c(cc1OC)C1CC(O)C(CC(C)C)CN1CC2 (stereo not drawn) | – | – | – | – | 19.8 | 0.0067 | Non-Toxic | – | – | Bmax [8]: 41.2 pmol/mg |
| CNC(C)Cc1ccccc1 (stereo not drawn) | 6400 | 346 | 24500 | 3620 | 2740 | 101 | Non-Toxic | – | – | – |
| CCOC(=O)[C@H]1CN(CCn2c(=O)[nH]c3ccccc3c2=O)CC[C@H]1c1ccc(F)cc1 | – | – | – | – | – | – | – | – | – | fold change (FC) [9]: 15; K [10]: 0.051; T1/2 [11]: < 1 min; Bmax ([8]; tested as the 3H-labelled form): 13.5 pmol/mg |
| CCOC(=O)[C@@H]1CN(CCn2c(=O)[nH]c3ccccc3c2=O)CC[C@@H]1c1ccc(F)cc1 (racemic) | – | – | – | – | 3.46 | 2.38 | Non-Toxic | 4.17 | inactive | – |
| CCOC(=O)[C@@H]1CN(CCn2c(=O)[nH]c3ccccc3c2=O)CC[C@@H]1c1ccc(C(F)(F)F)cc1 (racemic) | > 10000 | > 10 | 720 | 2900 | – | > 10 | – | > 10 | inactive | – |
| CCOC(=O)[C@@H]1CN(CCn2c(=O)[nH]c3ccccc3c2=O)CC[C@@H]1c1ccc(N(C)C)cc1 (racemic) | > 10000 | > 10 | 1960 | 5800 | – | > 10 | – | > 10 | inactive | – |
| CCOC(=O)[C@@H]1CN(CCn2c(=O)[nH]c3ccccc3c2=O)CC[C@@H]1c1ccccc1 (racemic) | 70 | > 7.7 | 287 | 19.7 | 9.1 | > 10 | Non-Toxic | 1.61 | inactive | – |
| CCOC(=O)[C@@H]1CN(CCn2c(=O)[nH]c3ccccc3c2=O)CC[C@@H]1c1cccs1 (racemic) | 450 | 6.16 | 900 | 101 | 31.5 | > 9.3 | Non-Toxic | > 7.1 | inactive | – |
| CCOC(=O)[C@@H]1CN(CCn2c(=O)[nH]c3ccccc3c2=O)CC[C@@H]1c1cccc(C(F)(F)F)c1 (racemic) | 990 | > 10 | 350 | 125 | 12.8 | > 10 | Non-Toxic | > 10 | inactive | – |
| CCOC(=O)[C@@H]1CN(CCn2c(=O)[nH]c3ccccc3c2=O)CC[C@@H]1c1ccc(-c2ccccc2)cc1 (racemic) | > 10000 | > 10 | 3770 | > 10000 | – | > 10 | – | > 10 | inactive | – |
| CCOC(=O)[C@@H]1CN(CCn2c(=O)[nH]c3ccccc3c2=O)CC[C@@H]1c1cccc2c1OCCO2 (racemic) | – | – | – | – | – | > 10 | – | > 10 | inactive | – |
| CCOC(=O)[C@@H]1CN(CCn2c(=O)[nH]c3ccccc3c2=O)CC[C@H]1c1ccc(F)cc1 (racemic) | – | – | – | – | 24.7 | 0.0373 | Non-Toxic | > 9.3 | inactive | – |
| CCOC(=O)[C@@H]1CN(CCn2c(=O)[nH]c3ccccc3c2=O)CC[C@@H]1c1ccc(C)cc1 (racemic) | > 10000 | > 9.1 | 452 | 2700 | – | > 10 | – | 7.3 | inactive | – |
| CCOC(=O)c1ccc([C@H]2CCN(CCn3c(=O)[nH]c4ccccc4c3=O)C[C@H]2C(=O)OCC)cc1 (racemic) | – | – | – | – | – | > 10 | – | > 10 | inactive | – |
| CCOC(=O)C1CN(CCn2c(=O)[nH]c3ccccc3c2=O)CCC1c1ccc(F)cc1 (single isomer, unassigned; (+)) | – | – | – | – | – | – | – | – | inactive | – |
| CCOC(=O)C1CN(CCn2c(=O)[nH]c3ccccc3c2=O)CCC1c1ccc(F)cc1 (single isomer, unassigned; (-)) [listing 1 of 2 here] | – | – | – | – | 6.6 | – | – | 9.9 | – | Ki ([6]; hek293): > 10 µM |
| CCOC(=O)C1CN(CCn2c(=O)[nH]c3ccccc3c2=O)CCC1c1ccc(F)cc1 (single isomer, unassigned; (-)) [listing 2 of 2 here] | – | – | – | – | – | – | – | – | inactive | – |
| O=C(c1ccc(F)cc1)C1CCN(CCn2c(=O)[nH]c3ccccc3c2=O)CC1 [KETANSERIN] | 353 | 0.077 | 1190 | 180 | 100 | – | Non-Toxic | – | – | – |
| CN1[C@@H](CC(=O)c2ccccc2)CCC[C@H]1C[C@H](O)c1ccccc1 [LOBELINE] | 1840 | > 10 | 1950 | 4200 | 381 | 7.4 | – | – | – | – |
| COC(=O)[C@H]1[C@H]2C[C@@H]3c4[nH]c5cc(OC)ccc5c4CCN3C[C@H]2C[C@@H](OC(=O)c2cc(OC)c(OC)c(OC)c2)[C@@H]1OC [RESERPINE] | – | – | – | – | 1.79 | – | – | – | – | Bmax [8]: 0.942 pmol/mg; Activity (HEK293 [14]): Non-Toxic |
